Published values collected from several papers.
Each line is one published result; the experiments were not run side by side.
FLT3 D835Y: Receptor-type tyrosine-protein kinase FLT3 (FLT3, Homo sapiens, UniProt P36888, D835Y)
FLT3: Receptor-type tyrosine-protein kinase FLT3 (FLT3, Homo sapiens, UniProt P36888)
FLT3 N841I: Receptor-type tyrosine-protein kinase FLT3 (FLT3, Homo sapiens, UniProt P36888, N841I)

CC#CC(=O)N1CCC[C@H]1c1nc(-c2ccc(C(=O)Nc3ccccn3)cc2)c2c(N)nccn12 — inhibition (Receptor-type tyrosine-protein kinase FLT3 (FLT3, Homo sapiens, UniProt P36888, D835V); enzyme activity; inhibitor; 1 µM): 1%
Cc1ccc(NC(=O)c2ccnc(C(F)(F)F)c2)cc1-c1cc(OCCO)nc(N2CCOCC2)c1 — remaining binding (Receptor-type tyrosine-protein kinase FLT3 (FLT3, Homo sapiens, UniProt P36888, R834Q); binding; 1 µM): 100%
COc1ccc2oc(-c3ccc4nc(N)oc4c3)c/c(=N\c3ccccc3NC(=O)CCN)c2c1 — remaining signal (FLT3 D835Y; cell-free assay; 1 µM): 92%
C=CC(=O)N1CCC([C@@H]2CCNc3c(C(N)=O)c(-c4ccc(Oc5ccccc5)cc4)nn32)CC1 — inhibition (Receptor-type tyrosine-protein kinase FLT3 (FLT3, Homo sapiens, UniProt P36888, ITD); enzyme activity; inhibitor; 1 µM): 5%
C#Cc1cc(-c2cc(Nc3nc(N[C@@H](C)c4ccc(F)cn4)ncc3Cl)n[nH]2)ccc1C=O — inhibition (FLT3; enzyme activity; inhibitor; 0.2 µM): 98.8%
C1=C/COCc2cc(ccc2OCCN2CCCC2)Nc2nccc(n2)-c2cccc(c2)COC/1 — remaining binding (FLT3 N841I; binding; 0.1 µM): 4.3%
N#Cc1ccc(NC(=O)Nc2ccccc2)cc1 — remaining binding (FLT3; cell-free assay; competition with immobilised ligand; 25 µM): 100%
C[C@]1(O)CCCN(c2nc(Nc3ccc(S(=O)(=O)N[C@H]4CC[C@H](CN5CCN(c6ccc(C7CCC(=O)NC7=O)cc6F)CC5)CC4)cc3F)ncc2C(F)(F)F)C1 (stereo partly drawn) — remaining binding (FLT3 N841I; binding; competition with immobilised ligand; 1 µM): 72%
CCCCC(=O)Nc1ccc(-c2ccc3ncn(CCC)c(=O)c3c2)cn1 — remaining binding (FLT3 D835Y; binding; competition with immobilised ligand; 0.5 µM): 96%
CN1CCN(C(=O)c2ccc(NC(=O)Nc3ccc(N(C)c4ccnc(Nc5ccc(CS(C)(=O)=O)cc5)n4)cc3)cc2)CC1 — remaining binding (FLT3 D835Y; binding; 1 µM): 5.3%
Cc1cc(S(=O)(=O)N[C@H]2CC[C@H](CN3CCN(c4ccc(C5CCC(=O)NC5=O)cc4F)CC3)CC2)ccc1Nc1ncc(C(F)(F)F)c(N2CCC[C@](C)(O)C2)n1 (stereo partly drawn) — remaining binding (FLT3 N841I; binding; competition with immobilised ligand; 1 µM): 47%
C[C@H]1CC[C@H](n2c3cnccc3c3cnc(Nc4ccc5c(n4)CCN(C(=O)CO)C5)nc32)CC1 — remaining signal (FLT3 D835Y; cell-free assay; 1 µM): 1%
O=C1C=C(Nc2ccc(OCc3cn(Cc4ccccc4)nn3)cc2)C(=O)c2ccccc21 — inhibition (FLT3; enzyme activity; inhibitor; radiometric; 10 µM): 46%
COc1ccc2[nH]c3c4[nH]c5ccc(OC)cc5c4c4c(c3c2c1)C(=O)NC4=O — remaining binding (FLT3 D835Y; binding; 1 µM): 16%
Cc1n[nH]c2ccc3nc(-c4ccc(C(=O)NCCN(C)C)cc4F)c4c(c3c12)CCCC4 — remaining activity (FLT3; enzyme activity; inhibitor; radiometric; 0.5 µM): 22%
